Results gathered from unrelated publications.
Each line is one published result; the experiments were not run side by side.
Target: Activin receptor type-1B (ACVR1B, Homo sapiens, UniProt P36896)
One construct used (P36896 24-505): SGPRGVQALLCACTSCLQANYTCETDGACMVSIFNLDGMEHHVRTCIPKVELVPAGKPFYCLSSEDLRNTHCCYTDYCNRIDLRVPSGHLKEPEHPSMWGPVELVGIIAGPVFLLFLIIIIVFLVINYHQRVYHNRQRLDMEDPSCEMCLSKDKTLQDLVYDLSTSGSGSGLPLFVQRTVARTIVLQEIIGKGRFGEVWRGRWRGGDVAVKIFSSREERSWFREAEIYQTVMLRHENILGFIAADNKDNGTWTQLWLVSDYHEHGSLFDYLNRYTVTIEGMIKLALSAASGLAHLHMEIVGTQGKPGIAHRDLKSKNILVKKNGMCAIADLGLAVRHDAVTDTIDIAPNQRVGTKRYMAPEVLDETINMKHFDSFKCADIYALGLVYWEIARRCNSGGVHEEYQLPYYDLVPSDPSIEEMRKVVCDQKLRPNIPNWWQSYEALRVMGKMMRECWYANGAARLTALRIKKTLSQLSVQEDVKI

| Compound | test | conditions | measurement | value |
| --- | --- | --- | --- | --- |
| CCN1CCC2(CC1)NC(=O)c1c(c3ccc(Cl)c(Cl)c3n1C)C2C#N (racemic) | thermal stability, DSF | 10 µM | ΔTm | 0 °C |
| CN(C)C1CCN(CC#Cc2nn(C3CCCC3)c3nc(NCc4ccccc4)ncc23)C1 (centres unmarked) | enzyme activity, inhibitor, FRET | 10 µM | inhibition | -8% |
| Cc1ccc(NC(=O)c2ccc(C)c(C(F)(F)F)c2)cc1C#Cc1nn(C2CCC(O)CC2)c2ncnc(N)c12 (centres unmarked) | cell-free assay | 10 µM | remaining signal | 79% |
| CN([C@@H]1CCc2c(CC(=O)O)c3cc(S(C)(=O)=O)ccc3n2C1)S(=O)(=O)c1ccc(F)cc1 | cell-free assay, competition with immobilised ligand | 1 µM | remaining binding | 99% |
| Cn1c2c(Cl)c(Cl)ccc2c2cc(N)[nH]c(=O)c21 | thermal stability, DSF | 10 µM | ΔTm | 3.9 °C |
| O=C1NC(=O)c2cc(Nc3ccc(F)cc3)c(Nc3ccc(F)cc3)cc21 | cell-free assay | 0.5 µM | remaining signal | 94.2% |
| Cc1cc(NC(=O)c2cccc3cc(-c4cccc5[nH]nc(N)c45)ccc23)ccc1F | enzyme activity, inhibitor | 0.1 µM | activity vs control | 103% |
| CC(C)(O)[C@H]1CC[C@H](Nc2ccc3ncc(-c4cccc(C(F)(F)F)c4)n3n2)CC1 | enzyme activity, inhibitor | 1 µM | remaining activity | 100% |
| CCN(CC)c1ccc(C2=NNC(=O)CC2C)cc1[N+](=O)[O-] (centres unmarked) | enzyme activity, inhibitor | 10 µM | remaining activity | 109% |
| CC1(C)NC(=O)c2[nH]c3c(Cl)c(Cl)ccc3c2C1C#N (centres unmarked) | thermal stability, DSF | 10 µM | ΔTm | 1.6 °C |
| COc1cc2ncnc(Nc3ccc(Oc4ccccc4)c(C)c3C)c2cc1OC | enzyme activity, inhibitor | 1 µM | inhibition | -3% |
| CNC(=O)c1cc(Oc2ccc(NC(=O)Nc3ccc(Cl)c(C(F)(F)F)c3)cc2)ccn1 | cell-free assay, inhibitor | 0.3 µM | inhibition | -6% |
| CC(C)(C)c1nc2c(s1)c1nc(N)ncc1c1ccc(NS(=O)(=O)c3c(F)cccc3F)c(F)c12 | enzyme activity, inhibitor, radiometric | 1 µM | remaining activity | 84% |
| O=C(Nc1cnn(-c2csc(C(=O)NC3COC3)c2)c1)Nc1ccccc1Cl | enzyme activity, inhibitor | 5 µM | remaining activity | 124% |
| CO[C@@H](C)c1c(Nc2ccc([C@H](N(C)C(=O)C3CCS(=O)(=O)CC3)C(F)(F)F)cc2)cnc2cc(Cl)nn12 | cell-free assay, competition with immobilised ligand | 1 µM | remaining binding | 72% |
| COc1cc(-c2cc(-c3ccc(N4CCNCC4)cc3)cnc2C)cc(OC)c1OC | enzyme activity, inhibitor | 0.1 µM | inhibition | 9% |
| C[C@@H](c1cccc(C#N)c1)n1cc(Cl)cc(C(N)=O)c1=N | cell-free assay, competition with immobilised ligand | 1 µM | remaining binding | 100% |
| Cc1ccc(Nc2nccc(N(C)c3ccc4c(C)n(C)nc4c3)n2)cc1S(N)(=O)=O | cell-free assay, inhibitor | 10 µM | inhibition | 17% |
| Cn1cc(Cl)c2c(Oc3c(F)cc(Nc4cc(Cl)nc(N)n4)cc3F)ccnc21 | cell-free assay, competition with immobilised ligand | 0.1 µM | remaining binding | 98% |
| Cn1c2c(c3ccc(Cl)c(Cl)c31)C(C#N)C1(CCN(C(=O)OC(C)(C)C)CC1)NC2=O (racemic) | thermal stability, DSF | 10 µM | ΔTm | -0.1 °C |
| CCCS(=O)(=O)Nc1ccc(F)c(C(=O)c2c[nH]c3ncc(-c4ccc(Cl)cc4)cc23)c1F | enzyme activity, inhibitor | 1 µM | inhibition | < 10% |
| O=C(Nc1ccc(Oc2ccc(F)cc2)cc1)N1CCc2ncccc2[C@H]1c1ccc(F)cc1 | cell-free assay, competition with immobilised ligand | 1 µM | remaining binding | 94% |
| O=C(Nc1cnn(-c2csc(C(=O)NC3COC3)c2)c1)Nc1c(F)cccc1Cl | enzyme activity, inhibitor | 5 µM | remaining activity | 82% |
| C[C@H](c1ccc(F)cc1)N(Cc1cccc(C(=O)O)c1)C(=O)c1cnc2ccccc2c1 | cell-free assay, competition with immobilised ligand | 1 µM | remaining binding | 100% |
| O=C(CSc1nc2nccnc2c(=O)n1CCc1ccccc1)Nc1nccs1 | enzyme activity, inhibitor | 10 µM | inhibition | 4% |
| CCOCCn1cc(C(=O)Nc2ccc(-n3nc(-c4cccnc4)cc3C(F)(F)F)cn2)ccc1=O | cell-free assay, competition with immobilised ligand | 1 µM | remaining binding | 79% |
| O=C1Nc2ccc(Cl)cc2C1=Cc1cc(Cl)c(O)c(Cl)c1 | cell-free assay | 0.5 µM | remaining signal | 127% |
| CNCc1ccccc1-c1csc([C@H](C)Nc2nc(C)nc3cc(OC)c(OC)cc23)c1 | cell-free assay, competition with immobilised ligand | 1 µM | remaining binding | 100% |
| Clc1ccc(Nc2nnc(Cc3ccncc3)c3ccccc23)cc1 | cell-free assay | 0.5 µM | remaining signal | 108% |
